From article PMC8428381 (Journal of Virology, 2021)
Structures can show the parent of a compound that is named as a salt.

Experiments:
uPA = uPA (Homo sapiens, UniProt P00749, C299A/N322Q); experiment: Chromogenic enzyme inhibition assay, uPA serine protease domain; type: biochemical
Summary of the method: (§1)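 Serine protease domains (uPA, matriptase) expressed in Pichia pastoris X-33. 2 nM enzyme preincubated 15 min at 37°C with varied test compound in 0.01 M HEPES, 0.15 M NaCl, pH 7.4, 0.1% BSA. Substrate at about Km: S-2444 for uPA, S-2288 for matriptase. Initial rates read at 405 nm; IC50 from a sigmoidal nonlinear fit.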

SARS-CoV-2 = conditions: by acting against TMPRSS2; cited from earlier work
murine uPA (muPA) = murine uPA (muPA) (Mus musculus, UniProt P06869); experiment: Chromogenic enzyme inhibition assay, murine uPA serine protease domain; type: biochemical
Summary of the method: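 Mouse uPA serine protease domain, expressed as E. coli BL21(DE3) inclusion bodies, then refolded and purified. 2 nM enzyme preincubated 15 min at 37°C with varied test compound in 0.01 M HEPES, 0.15 M NaCl, pH 7.4, 0.1% BSA. S-2444 then added at about Km. Initial velocities read at 405 nm; IC50 from a sigmoidal nonlinear regression.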

plasma kallikrein (PK) = plasma kallikrein (PK) (Homo sapiens, UniProt P03952); experiment: Chromogenic enzyme inhibition assay, plasma kallikrein; type: biochemical
matriptase = target: T1, matriptase (Homo sapiens, UniProt Q9Y5Y6); experiment: Chromogenic enzyme inhibition assay, matriptase; type: biochemical
T1 sequence (Q9Y5Y6 615-854 limits assumed): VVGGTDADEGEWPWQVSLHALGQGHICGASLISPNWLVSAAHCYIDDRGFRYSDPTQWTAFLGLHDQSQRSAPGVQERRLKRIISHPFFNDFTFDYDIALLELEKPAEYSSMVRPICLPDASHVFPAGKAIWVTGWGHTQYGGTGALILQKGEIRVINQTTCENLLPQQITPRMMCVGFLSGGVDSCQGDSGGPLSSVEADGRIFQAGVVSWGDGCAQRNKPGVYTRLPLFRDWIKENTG
Summary of the method: as §1

factor XIa (FXIa) = factor XIa (FXIa) (Homo sapiens, UniProt P03951); experiment: Chromogenic enzyme inhibition assay, factor XIa; type: biochemical
Summary of the method: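 Recombinant FXIa serine protease domain expressed in Pichia pastoris X-33. 2 nM enzyme preincubated 15 min at 37°C with a range of test compound concentrations in 0.01 M HEPES, 0.15 M NaCl, pH 7.4, 0.1% BSA. Chromogenic substrate was then added at about its Km. Initial velocities were read at 405 nm, and IC50 came from a sigmoidal nonlinear fit.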

factor XIa (FXIa), sequence (P03951 388-623 limits assumed): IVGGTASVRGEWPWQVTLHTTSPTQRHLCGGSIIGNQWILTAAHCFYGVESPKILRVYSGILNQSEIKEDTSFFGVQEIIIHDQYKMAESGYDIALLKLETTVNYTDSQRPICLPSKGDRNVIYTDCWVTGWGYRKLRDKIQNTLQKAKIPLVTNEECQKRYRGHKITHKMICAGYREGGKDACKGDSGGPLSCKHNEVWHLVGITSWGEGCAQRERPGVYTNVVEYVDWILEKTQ
plasma kallikrein (PK), sequence (P03952 391-626 limits assumed): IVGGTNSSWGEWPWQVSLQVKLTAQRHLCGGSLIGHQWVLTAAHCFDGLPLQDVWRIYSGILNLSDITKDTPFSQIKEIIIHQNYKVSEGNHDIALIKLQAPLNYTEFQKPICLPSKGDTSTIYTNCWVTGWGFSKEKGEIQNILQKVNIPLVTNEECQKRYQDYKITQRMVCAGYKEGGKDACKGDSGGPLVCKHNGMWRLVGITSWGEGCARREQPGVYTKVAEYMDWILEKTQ
murine uPA (muPA), sequence (P06869 180-426 limits assumed): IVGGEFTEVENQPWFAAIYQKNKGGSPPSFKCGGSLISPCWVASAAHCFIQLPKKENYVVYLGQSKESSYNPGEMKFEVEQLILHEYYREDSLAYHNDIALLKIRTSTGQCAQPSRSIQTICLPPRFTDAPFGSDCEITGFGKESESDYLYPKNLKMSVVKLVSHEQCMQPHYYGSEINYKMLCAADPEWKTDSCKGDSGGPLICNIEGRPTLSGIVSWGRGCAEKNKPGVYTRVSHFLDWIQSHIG

Q: With `CN(C)C(=O)COC(=O)Cc1ccc(OC(=O)c2ccc(NC(=N)N)cc2)cc1` [camostat, camostat mesylate] as the compound, how does the IC50 (uPA) read?
A: 86.4 ± 9.4 nM

Q: And the “SARS-CoV-2 infection of human lung cells” value (SARS-CoV-2)?
A: inhibits SARS-CoV-2 infection of human lung cells

Q: What about the IC50 (murine uPA (muPA)) of the same compound?
A: 100 ± 41.9 nM

Q: And the IC50 (plasma kallikrein (PK))?
A: 10.4 ± 2.7 nM

Q: What about the IC50 (matriptase) of the same compound?
A: 21.1 ± 3.5 nM

Q: What about the IC50 (factor XIa (FXIa)) of the same compound?
A: 44.1 ± 1.1 nM
